Converted amounts (≈) assume the structure as drawn.
Legend:
[1] = molecular target: Substance-P receptor (Oryctolagus cuniculus); assay: Tested for antagonist activity against NK1 receptor in rabbit vena cava by using substance P (SP) as agonist; settings: read-out: pA2 (converted)
Substance-K receptor [2] = molecular target: T1, Substance-K receptor (Oryctolagus cuniculus, UniProt P79218); assay: Tested for antagonist activity against NK-2 receptor in rabbit pulmonary artery by using Neurokinin A as agonist; format: functional; settings: read-out: pA2 (converted)
T1 sequence (P79218 whole entry): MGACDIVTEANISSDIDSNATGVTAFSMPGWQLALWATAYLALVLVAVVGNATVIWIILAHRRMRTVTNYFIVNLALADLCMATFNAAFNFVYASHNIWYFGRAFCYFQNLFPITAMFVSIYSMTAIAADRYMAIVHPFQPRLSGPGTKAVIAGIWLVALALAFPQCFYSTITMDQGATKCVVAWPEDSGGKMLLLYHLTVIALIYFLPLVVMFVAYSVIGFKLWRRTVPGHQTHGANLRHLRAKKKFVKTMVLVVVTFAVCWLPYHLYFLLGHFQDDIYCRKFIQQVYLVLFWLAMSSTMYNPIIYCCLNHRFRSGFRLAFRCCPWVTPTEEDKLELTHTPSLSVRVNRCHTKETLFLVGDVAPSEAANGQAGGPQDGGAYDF
Outline: (§1)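 Isolated-organ contractile bioassays: SP on rabbit vena cava (NK-1), neurokinin A on rabbit pulmonary artery (NK-2), neurokinin B on rat portal vein (NK-3); antagonist apparent affinity expressed as pA2 by Schild plot.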

[3] = Solubility was evaluated; format: physicochemical
Substance-K receptor [4] = molecular target: T2, Substance-K receptor (Homo sapiens, UniProt P21452); assay: Tested for binding affinity against human NK-2 receptor
T2 sequence (P21452 whole entry): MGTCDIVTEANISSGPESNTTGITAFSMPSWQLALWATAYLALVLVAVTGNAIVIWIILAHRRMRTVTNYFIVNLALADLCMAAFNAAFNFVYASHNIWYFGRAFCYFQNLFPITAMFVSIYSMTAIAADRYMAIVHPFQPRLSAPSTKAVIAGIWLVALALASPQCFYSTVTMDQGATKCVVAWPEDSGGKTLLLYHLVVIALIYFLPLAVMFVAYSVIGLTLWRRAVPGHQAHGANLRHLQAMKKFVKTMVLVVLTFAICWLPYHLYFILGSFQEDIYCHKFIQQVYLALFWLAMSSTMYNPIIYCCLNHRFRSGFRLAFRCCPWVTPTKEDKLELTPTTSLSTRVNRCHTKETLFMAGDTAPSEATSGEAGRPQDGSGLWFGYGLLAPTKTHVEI

Neuromedin-K receptor = molecular target: T3, Neuromedin-K receptor (Rattus norvegicus, UniProt P16177); assay: Tested for antagonist activity against NK-3 receptor in rat portal vein by using Neurokinin B as agonist; format: functional; settings: read-out: pA2 (converted)
T3 sequence (P16177 whole entry): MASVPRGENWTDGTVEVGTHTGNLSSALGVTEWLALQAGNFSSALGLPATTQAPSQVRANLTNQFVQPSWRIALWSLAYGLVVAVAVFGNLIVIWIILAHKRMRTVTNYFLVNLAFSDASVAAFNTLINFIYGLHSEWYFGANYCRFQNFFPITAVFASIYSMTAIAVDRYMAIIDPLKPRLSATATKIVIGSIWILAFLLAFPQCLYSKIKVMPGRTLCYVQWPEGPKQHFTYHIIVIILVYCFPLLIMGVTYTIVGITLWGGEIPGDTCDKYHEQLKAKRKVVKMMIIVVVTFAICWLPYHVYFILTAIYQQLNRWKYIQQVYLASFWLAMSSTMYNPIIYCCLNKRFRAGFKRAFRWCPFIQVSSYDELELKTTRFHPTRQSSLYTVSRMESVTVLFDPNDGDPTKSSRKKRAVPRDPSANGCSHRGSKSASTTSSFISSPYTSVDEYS
Outline: as §1

Rattus norvegicus [5] = species: Rattus norvegicus; assay: Tested for its ability to promote degranulation of rat peritoneal mast cells; format: functional, cell-based
Outline: (§2)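 Peritoneal mast cells lavaged from male Sprague-Dawley rats (350-400 g), buffer pH 6.8, 2 × 10^4 cells/mL, preincubated 10 min at 37 °C, then exposed to compound (10^-7 to 10^-4 M, in water or DMSO) 10 min at 37 °C; iced, centrifuged; histamine in supernatant and pellet measured fluorimetrically with o-phthalaldehyde, as % of total.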

Substance-K receptor [6] = molecular target: T4, Substance-K receptor (Rattus norvegicus, UniProt P16610); assay: Tested for binding affinity against rat NK-2 receptor
T4 sequence (P16610 whole entry): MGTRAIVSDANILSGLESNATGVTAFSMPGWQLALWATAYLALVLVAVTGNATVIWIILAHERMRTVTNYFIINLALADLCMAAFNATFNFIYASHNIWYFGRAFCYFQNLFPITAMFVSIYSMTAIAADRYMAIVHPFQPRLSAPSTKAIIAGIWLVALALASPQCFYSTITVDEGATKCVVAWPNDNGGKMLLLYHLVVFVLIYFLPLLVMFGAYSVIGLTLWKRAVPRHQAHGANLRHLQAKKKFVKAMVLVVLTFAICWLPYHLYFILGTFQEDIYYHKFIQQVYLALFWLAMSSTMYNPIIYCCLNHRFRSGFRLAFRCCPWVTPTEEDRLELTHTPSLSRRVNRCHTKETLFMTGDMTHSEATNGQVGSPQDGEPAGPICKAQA

Mus musculus [7] = assay: Tested for antinociceptive activity against mouse hotplate test for 60 min after oral administration of 40 mg/kg (P*<0.05); format: functional
Outline: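 Male CD1 mice (25-30 g) on a 55 ± 0.2 °C plate; forepaw-licking latency measured 60 min after oral 40 mg/kg given in water (soluble) or 0.2% hydroxypropylcellulose (insoluble); % increase of reaction time versus vehicle controls; groups of 12 animals; Dunnett t-test.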

Substance-P receptor [8] = molecular target: Substance-P receptor (Rattus norvegicus, UniProt P14600); assay: Tested for binding affinity against rat NK-1 receptor
Mus musculus [9] = assay: Tested for antinociceptive activity against mouse hotplate test for 10 min after intravenous injection at 0.5 […] (P*<0.05); format: functional
Substance-P receptor [10] = molecular target: Substance-P receptor (Homo sapiens, UniProt P25103); assay: Tested for binding affinity against human NK-1 receptor
Rattus norvegicus [11] = species: Rattus norvegicus; assay: Tested for its ability to promote degranulation of rat peritoneal mast cells at 0.1 mM or lower; No degranulation; format: functional, cell-based
Outline: as §2

Substance-K receptor [12] = molecular target: T4, Substance-K receptor; assay: Tested for binding affinity against rat NK-2 receptor transfected on CHO cells using [125I]-His] NKA as radioligand; format: cell-based
Substance-K receptor [13] = molecular target: T2, Substance-K receptor; assay: Tested for binding affinity against human NK-2 receptor transfected on CHO cells using [125I]-His] NKA as radioligand; format: cell-based

Chain of Substance-P receptor (Homo sapiens, UniProt P25103) (P25103 whole entry): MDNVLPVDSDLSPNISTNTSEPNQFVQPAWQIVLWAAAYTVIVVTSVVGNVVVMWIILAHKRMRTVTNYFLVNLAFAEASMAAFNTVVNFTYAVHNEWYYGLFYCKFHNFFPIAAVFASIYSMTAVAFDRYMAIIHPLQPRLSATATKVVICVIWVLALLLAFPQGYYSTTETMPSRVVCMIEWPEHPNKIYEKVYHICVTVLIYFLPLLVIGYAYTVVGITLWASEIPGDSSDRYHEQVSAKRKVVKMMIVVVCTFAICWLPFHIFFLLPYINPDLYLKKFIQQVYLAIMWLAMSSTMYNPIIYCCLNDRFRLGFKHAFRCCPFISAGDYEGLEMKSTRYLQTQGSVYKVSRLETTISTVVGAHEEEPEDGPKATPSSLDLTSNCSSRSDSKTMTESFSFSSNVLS
Chain of Substance-P receptor (Rattus norvegicus, UniProt P14600) (P14600 whole entry): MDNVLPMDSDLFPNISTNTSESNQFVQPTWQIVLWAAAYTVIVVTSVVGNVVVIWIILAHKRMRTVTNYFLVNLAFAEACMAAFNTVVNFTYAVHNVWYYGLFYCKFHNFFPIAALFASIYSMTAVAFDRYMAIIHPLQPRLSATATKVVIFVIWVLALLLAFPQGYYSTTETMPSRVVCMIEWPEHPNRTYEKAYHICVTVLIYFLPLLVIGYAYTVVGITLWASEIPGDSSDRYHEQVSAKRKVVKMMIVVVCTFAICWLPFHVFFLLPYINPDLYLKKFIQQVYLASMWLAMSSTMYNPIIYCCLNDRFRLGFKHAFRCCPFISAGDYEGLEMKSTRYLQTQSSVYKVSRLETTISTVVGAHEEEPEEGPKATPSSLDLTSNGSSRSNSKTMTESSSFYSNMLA

| Compound | Kb [1] [nM] | Kb (Substance-K receptor [2]) [nM] | solubility [3] [mg/mL] | IC50 (Substance-K receptor [4]) [nM] | Kb (Neuromedin-K receptor) [nM] | IC50 (Rattus norvegicus [5]) [nM] | IC50 (Substance-K receptor [6]) [nM] | Increase (Mus musculus [7]) [%] | IC50 (Substance-P receptor [8]) [nM] | Increase (Mus musculus [9]) [%] | IC50 (Substance-P receptor [10]) [nM] | IC50 (Rattus norvegicus [11]) | IC50 (Substance-K receptor [12]) [nM] | IC50 (Substance-K receptor [13]) [nM] |
| --- | --- | --- | --- | --- | --- | --- | --- | --- | --- | --- | --- | --- | --- | --- |
| CN(Cc1ccccc1)C(=O)[C@H](Cc1ccccc1)NC(=O)[C@@H](Cc1cn(C(=O)OCCCCCCN)c2ccccc12)NC(=O)C[C@@H]1NC(=O)[C@@H]2C3CCC(CC3)N2C1=O | 39.8 | 10000 | 40 (≈ 48.1 mM) | 46 | 10000 | 13000 | 244 | 62 | 3140 | 40 | 34 |  |  |  |
| CN(Cc1ccccc1)C(=O)[C@H](Cc1ccccc1)NC(=O)[C@@H](Cc1cn(C=O)c2ccccc12)NC(=O)C[C@@H]1NC(=O)[C@@H]2C3CCC(CC3)N2C1=O |  | 12600 | < 0.01 |  | 12600 |  |  | 33 |  | 51 |  | Not Active | 142 | 17 |
| COC(=O)n1cc(C[C@@H](NC(=O)C[C@@H]2NC(=O)[C@@H]3C4CCC(CC4)N3C2=O)C(=O)N[C@@H](Cc2ccccc2)C(=O)N(C)Cc2ccccc2)c2ccccc21 | 100 | 15800 | < 0.01 |  | 158 |  |  |  |  |  |  |  |  |  |
| CN(Cc1ccccc1)C(=O)[C@H](Cc1ccccc1)NC(=O)[C@@H](Cc1cn(C(=O)OCc2ccccc2)c2ccccc12)NC(=O)C[C@@H]1NC(=O)[C@@H]2C3CCC(CC3)N2C1=O | 158 | 1260 | < 0.01 |  | 1580 |  |  |  |  |  |  |  |  |  |
| CN(Cc1ccccc1)C(=O)[C@H](Cc1ccccc1)NC(=O)[C@@H](Cc1cn(C(=O)CCC(=O)O)c2ccccc12)NC(=O)C[C@@H]1NC(=O)[C@@H]2C3CCC(CC3)N2C1=O | 126 | 15800 | 45 (≈ 57 mM) | 129 | 12600 |  | 388 | 53 | 14500 | 42 | 85 |  |  |  |
| CC(=O)n1cc(C[C@@H](NC(=O)C[C@@H]2NC(=O)[C@@H]3C4CCC(CC4)N3C2=O)C(=O)N[C@@H](Cc2ccccc2)C(=O)N(C)Cc2ccccc2)c2ccccc21 | 50.1 | 126 | < 0.01 |  | 100 |  |  |  |  |  |  |  |  |  |
| CN(Cc1ccccc1)C(=O)[C@H](Cc1ccccc1)NC(=O)[C@@H](Cc1cn(C(=O)CCCCCCN)c2ccccc12)NC(=O)C[C@@H]1NC(=O)[C@@H]2C3CCC(CC3)N2C1=O |  | 20000 | 43 (≈ 52.7 mM) | 45 | 2000 | 13000 | 188 | 62 |  | 54 |  |  |  |  |

— ChEMBL document CHEMBL1126707, “Tetrapeptide tachykinin antagonists: synthesis and modulation of the physicochemical and pharmacological properties of a new series of partially cyclic analogs” (J Med Chem, 1993)
